This is an account of results in PubChem BioAssay.

A short description of assay [1]: RPL19A-GFP modulators, yeast TOR pathway, confirmation, cell-based, S. cerevisiae, flow cytometry, cherry picks, mother/daughter gates (AID 2270;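 active = GFP response below 50% of the DMSO control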). Conditions: S. cerevisiae RPL19A-GFP strain, 3 h, at 10 µM, stronger effect = lower value, 100 = same GFP as DMSO wells. (A flow cytometer gives signals particle by particle.)
Assay [2] is described as follows: LAP4-GFP expression modulators in yeast, confirmation, cell-based, cherry picks, flow cytometry, mother/daughter gates (AID 2271;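 active = GFP response above 150% of the DMSO control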;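 also: ratio of sample to DMSO plate mean so 100% equals DMSO level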). The following applies: S. cerevisiae LAP4-GFP strain, 3 h, at 10 µM, stronger effect = higher value, 100 means same as DMSO control. In short, it runs like this:
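Material: Alexa Fluor 633-labelled Saccharomyces cerevisiae GFP-fusion strain, single-plex | Amount: Yeast cells seeded at OD600 of 0.2 | Buffer or medium: SC growth medium | Schedule: 3 h exposure, 30 °C | Measured by: HT flow cytometry, GFP fluorescence channel | Evaluation: % GFP response vs DMSO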

Assay [3] can be described thus: modulators of MEP2-GFP levels in yeast, confirmation, S. cerevisiae, flow cytometry GFP, cherry picks (AID 2272;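 active = GFP response above 150% of the DMSO control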;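 also: ratio of well signal to plate DMSO mean so 100% equals DMSO level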). Conditions: S. cerevisiae MEP2-GFP strain, 3 h, at 10 µM, stronger effect = higher value.
Assay [4] can be described thus: AGP1-GFP expression modulators, hit retest, confirmation, cell-based, flow cytometry, S. cerevisiae, cherry picks (AID 2273).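 Also: median GFP channel fluorescence over the whole cell population gate.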 The following applies: S. cerevisiae AGP1-GFP strain, 3 h, at 10 µM.
Assay [5] is described as follows: modulators of CIT2-GFP expression in yeast, confirmation, S. cerevisiae, GFP fusion, cherry picks, mother/daughter gates (AID 2274). The following applies: S. cerevisiae CIT2-GFP strain, flow cytometry, 3 h, at 10 µM, stronger effect = higher value.
The mark [6] stands for this setting: measured here: daughter cell gate.
[7] abbreviates: measured here: mother cell gate.
The mark [8] stands for this setting: measured here: daughter cell gate response.
Where [9] appears, read: measured here: mother cell gate response.

Activity calls are given as the source filed them.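 The calls were made as follows, unless noted: active = GFP response above 150% of the DMSO level; inconclusive = fewer than 70 events counted for a yeast strain; inactive = the rest.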

As for `COCCNC(=O)c1ccccc1-c1nc(-c2ccccc2Cl)no1`, the GFP response vs DMSO is 98% (inactive) in assay [1], 97.1% in assay [1] (setting [6]), 98.9% in assay [1] (setting [7]) and 105% (inactive) in assay [3]. Moreover, the GFP response relative to DMSO is 101% (inactive) in assay [2], 99.2% in assay [2] (setting [8]) and 99.3% in assay [2] (setting [9]). Further, the GFP response, % of DMSO in assay [4] is 96% (inactive); in assay [5], 105% (inactive); in assay [5] (setting [6]) it was 105%; in assay [5] (setting [7]), 103%.
Take `CCc1nnc(NC(=O)CSc2nnc(C3CCCCC3)n2-c2cccc(Cl)c2)s1`: the GFP response vs DMSO in assay [1] was 98.2% (inactive); in assay [1] (setting [6]), 98.5%; in assay [1] (setting [7]), 98.6%; in assay [3], 102% (inactive). For the same molecule, the GFP response relative to DMSO is 100% (inactive) in assay [2], 99.3% in assay [2] (setting [8]) and 99.5% in assay [2] (setting [9]). The GFP response, % of DMSO in assay [4] is 101% (inactive); in assay [5], 101% (inactive); in assay [5] (setting [6]) it was 102%; in assay [5] (setting [7]), 100%.
For the molecule `Cn1c(=O)c(C(=O)Nc2ncccc2O)c(O)c2ccccc21`, the GFP response vs DMSO in assay [1] is 95.3% (inactive); in assay [1] (setting [6]) it was 93.9%; in assay [1] (setting [7]) it was 91.8%; in assay [3], 145% (inactive). Moreover, the GFP response relative to DMSO in assay [2] is 100% (inactive); in assay [2] (setting [8]), 91.3%; in assay [2] (setting [9]), 90.3%. Further, the GFP response, % of DMSO in assay [4] was 99.8% (inactive); in assay [5] it was 90.3% (inactive); in assay [5] (setting [6]), 90.5%; in assay [5] (setting [7]) it was 88.2%.
Consider `CCN=C(NCC)SC1CC(=O)N(c2cccc(OCC)c2)C1=O` (configuration not stated), for which the GFP response vs DMSO was 99.2% (inactive) in assay [1], 97.1% in assay [1] (setting [6]), 98.4% in assay [1] (setting [7]) and 100% (inactive) in assay [3]. The GFP response relative to DMSO is 101% (inactive) in assay [2], 99.2% in assay [2] (setting [8]) and 98.3% in assay [2] (setting [9]). Further, the GFP response, % of DMSO in assay [4] is 101% (inactive); in assay [5], 103% (inactive); in assay [5] (setting [6]) it was 103%; in assay [5] (setting [7]), 102%.
Regarding `O=C(c1ccc([N+](=O)[O-])o1)N(Cc1nnc(-c2ccccc2Cl)o1)C1CC1`, the GFP response vs DMSO in assay [1] was 99.4% (inactive); in assay [1] (setting [6]), 100%; in assay [1] (setting [7]) it was 99.5%; in assay [3], 99% (inactive). Moreover, the GFP response relative to DMSO in assay [2] was 98.2% (inactive); in assay [2] (setting [8]) it was 99.1%; in assay [2] (setting [9]) it was 98.4%. For the same molecule, the GFP response, % of DMSO in assay [4] is 101% (inactive); in assay [5] it was 98.8% (inactive); in assay [5] (setting [6]), 101%; in assay [5] (setting [7]), 96.8%.
With `Cc1ccc(/C=C/C(=O)c2ccc([N+](=O)[O-])o2)cc1`, the GFP response vs DMSO in assay [1] is 101% (inactive); in assay [1] (setting [6]), 107%; in assay [1] (setting [7]) it was 91.8%; in assay [3], 114% (inactive). The GFP response relative to DMSO is 89.4% (inactive) in assay [2], 89.8% in assay [2] (setting [8]) and 85.2% in assay [2] (setting [9]). For the same molecule, the GFP response, % of DMSO in assay [4] was 107% (inactive); in assay [5], 106% (inactive); in assay [5] (setting [6]) it was 114%; in assay [5] (setting [7]), 89.3%.
Take `COc1ccc(-c2cc3cc(C(=O)O)ccn3c2C(=O)c2ccccc2)cc1`: the GFP response vs DMSO in assay [1] was 97% (inactive); in assay [1] (setting [6]) it was 95.6%; in assay [1] (setting [7]), 98.4%; in assay [3], 105% (inactive). The GFP response relative to DMSO was 107% (inactive) in assay [2], 106% in assay [2] (setting [8]) and 108% in assay [2] (setting [9]). Besides, the GFP response, % of DMSO in assay [4] was 98.3% (inactive); in assay [5], 98.3% (inactive); in assay [5] (setting [6]) it was 99.1%; in assay [5] (setting [7]), 99.7%.
Regarding `CCCn1nc(C(=O)OCC(=O)c2ccc3c(c2)NC(=O)CO3)c2ccccc2c1=O`, the GFP response vs DMSO in assay [1] was 97.2% (inactive); in assay [1] (setting [6]), 96.6%; in assay [1] (setting [7]), 96.5%; in assay [3], 105% (inactive). The GFP response relative to DMSO in assay [2] was 98.2% (inactive); in assay [2] (setting [8]), 97.5%; in assay [2] (setting [9]), 98.4%. Moreover, the GFP response, % of DMSO in assay [4] is 96.3% (inactive); in assay [5] it was 100% (inactive); in assay [5] (setting [6]), 97.4%; in assay [5] (setting [7]), 101%.
As to `COc1ccc(N2CCN(C(=O)c3ccc(C)cc3Cl)CC2)cc1`, the GFP response vs DMSO in assay [1] is 101% (inactive); in assay [1] (setting [6]), 98.1%; in assay [1] (setting [7]), 102%; in assay [3], 104% (inactive). The GFP response relative to DMSO in assay [2] was 97.4% (inactive); in assay [2] (setting [8]), 98.7%; in assay [2] (setting [9]), 99.3%. Also, the GFP response, % of DMSO in assay [4] is 95.9% (inactive); in assay [5], 92.6% (inactive); in assay [5] (setting [6]) it was 93.2%; in assay [5] (setting [7]), 92.3%.
On to `O=C(Nc1ccccc1N1CCOCC1)c1ccc([N+](=O)[O-])o1`, for which the GFP response vs DMSO in assay [1] was 58.5% (inactive); in assay [1] (setting [6]), 82.8%; in assay [1] (setting [7]) it was 47.8%; in assay [3] it was 90.5% (inactive). Also, the values for the GFP response relative to DMSO in assay [2], in assay [2] (setting [8]) and in assay [2] (setting [9]) were 128% (inactive), 104% and 116%, respectively. In addition, the GFP response, % of DMSO was 87.6% (inactive) in assay [4], 63.9% (inactive) in assay [5], 77.5% in assay [5] (setting [6]) and 55.2% in assay [5] (setting [7]).
For `Cc1cc(N2CCC(C)CC2)n2nc(C)c(-c3ccccc3)c2n1`, the GFP response vs DMSO in assay [1] is 101% (inactive); in assay [1] (setting [6]) it was 101%; in assay [1] (setting [7]), 101%; in assay [3], 104% (inactive). Further, the GFP response relative to DMSO in assay [2] was 97.7% (inactive); in assay [2] (setting [8]), 93.6%; in assay [2] (setting [9]), 97.5%. Moreover, the GFP response, % of DMSO in assay [4] was 98.4% (inactive); in assay [5], 101% (inactive); in assay [5] (setting [6]) it was 102%; in assay [5] (setting [7]), 99.1%.
Consider `COc1cc(SSc2cc(OC)cc([N+](=O)[O-])c2N)c(N)c([N+](=O)[O-])c1`, for which the GFP response vs DMSO in assay [1] is 89% (inactive); in assay [1] (setting [6]), 78.4%; in assay [1] (setting [7]) it was 80.4%; in assay [3], 118% (inactive). For the same molecule, the GFP response relative to DMSO in assay [2] was 265% (active); in assay [2] (setting [8]) it was 153%; in assay [2] (setting [9]), 252%. Moreover, the GFP response, % of DMSO was 124% (inactive) in assay [4], 145% (inactive) in assay [5], 112% in assay [5] (setting [6]) and 143% in assay [5] (setting [7]).
Regarding `COC(=O)NC1CCC(CC2CCC(NC(=O)OC)CC2)CC1` (configuration not stated), the GFP response vs DMSO in assay [1] was 99% (inactive); in assay [1] (setting [6]), 98.9%; in assay [1] (setting [7]), 99.4%; in assay [3] it was 100% (inactive). The GFP response relative to DMSO was 92.8% (inactive) in assay [2], 92.8% in assay [2] (setting [8]) and 92.9% in assay [2] (setting [9]). The GFP response, % of DMSO in assay [4] was 94.7% (inactive); in assay [5] it was 103% (inactive); in assay [5] (setting [6]), 105%; in assay [5] (setting [7]) it was 103%.
On to `OCc1ccccc1SSc1ccccc1CO`, for which the GFP response vs DMSO was 101% (inactive) in assay [1], 99.2% in assay [1] (setting [6]), 98.5% in assay [1] (setting [7]) and 100% (inactive) in assay [3]. Further, the GFP response relative to DMSO was 149% (inactive) in assay [2], 137% in assay [2] (setting [8]) and 156% in assay [2] (setting [9]). Further, the GFP response, % of DMSO in assay [4] was 104% (inactive); in assay [5], 103% (inactive); in assay [5] (setting [6]), 101%; in assay [5] (setting [7]) it was 99.8%.
Consider `CCC(=O)Oc1oc(-c2ccccc2)nc1C=Nc1ccccc1OC`, for which the GFP response vs DMSO in assay [1] was 102% (inactive); in assay [1] (setting [6]) it was 102%; in assay [1] (setting [7]) it was 102%; in assay [3], 95.2% (inactive). The GFP response relative to DMSO was 105% (inactive) in assay [2], 94.4% in assay [2] (setting [8]) and 108% in assay [2] (setting [9]). Also, the GFP response, % of DMSO is 95.5% (inactive) in assay [4], 90.3% (inactive) in assay [5], 86.9% in assay [5] (setting [6]) and 92.6% in assay [5] (setting [7]).
On to `CN(C(=O)c1ccccc1Cl)c1ccccc1`, for which the GFP response vs DMSO in assay [1] is 100% (inactive); in assay [1] (setting [6]), 100%; in assay [1] (setting [7]) it was 98.8%; in assay [3], 97.2% (inactive). The GFP response relative to DMSO was 94.1% (inactive) in assay [2], 96% in assay [2] (setting [8]) and 93.4% in assay [2] (setting [9]). The GFP response, % of DMSO in assay [4] is 103% (inactive); in assay [5] it was 101% (inactive); in assay [5] (setting [6]), 103%; in assay [5] (setting [7]) it was 102%.
Turning to `CCOc1ccc(-c2noc(-c3ccncc3)n2)cc1OCC`, the GFP response vs DMSO in assay [1] is 96.4% (inactive); in assay [1] (setting [6]), 93.7%; in assay [1] (setting [7]) it was 95.7%; in assay [3], 116% (inactive). The GFP response relative to DMSO in assay [2] was 106% (inactive); in assay [2] (setting [8]), 106%; in assay [2] (setting [9]) it was 106%. The GFP response, % of DMSO in assay [4] is 98.8% (inactive); in assay [5], 102% (inactive); in assay [5] (setting [6]) it was 103%; in assay [5] (setting [7]) it was 99.3%.
